What was measured:
Format in all cases: functional
[1] = substrate: COc1cc(CC(C)N)c(OC)cc1I; assay: (§1) The maximum responses of [3H]- inositol monophosphate accumulation in cells expressing the 5-hydroxytryptamine 2A receptor
[2] = substrate: COc1cc(C(F)(F)F)c(OC)cc1CCN; assay: as §1
[3] = substrate: COc1cc(C(F)(F)F)c(OC)cc1CC(C)N; assay: as §1
[4] = substrate: COc1cc(CC(C)N)c(OC)cc1I; assay: (§2) The maximum responses of [3H]- inositol monophosphate accumulation in cells expressing the 5-hydroxytryptamine 2C receptor
Outline: (§3)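 A9 cells expressing cloned 5-HT2C receptor, labelled 18 h with 1 μCi/mL [3H]inositol in inositol-free DMEM with dialysed serum. Compounds given 60 min with 10 mM LiCl in Krebs bicarbonate buffer, then [3H]inositol monophosphate accumulation measured. Expressed as % of the 5-HT (10^-5 M) maximum minus control. Vmax by nonlinear regression. Triplicates in three experiments, mean ± SE.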

[5] = substrate: COc1cc(C(F)(F)F)c(OC)cc1CCN; assay: as §2; outline: as §3
[6] = substrate: COc1cc(C(F)(F)F)c(OC)cc1CC(C)N; assay: as §2; outline: as §3

Protein	Vmax [1]	Vmax [2]	Vmax [3]	Vmax [4]	Vmax [5]	Vmax [6]
5-hydroxytryptamine receptor 2A (Mus musculus), P35363 (protein) MEILCEDNISLSSIPNSLMQLGDDSRLYPNDFNSRDANTSEASNWTIDAENRTNLSCEGYLPPTCLSILHLQEKNWSALLTTVVIILTIAGNILVIMAVSLEKKLQNATNYFLMSLAIADMLLGFLVMPVSMLTILYGYRWPLPSKLCAVWIYLDVLFSTASIMHLCAISLDRYVAIQNPIHHSRFNSRTKAFLKIIAVWTISVGISMPIPVFGLQDDSKVFKEGSCLLADDNFVLIGSFVAFFIPLTIMVITYFLTIKSLQKEATLCVSDLSTRAKLSSFSFLPQSSLSSEKLFQRSIHREPGSYAGRRTMQSISNEQKACKVLGIVFFLFVVMWCPFFITNIMAVICKESCNENVIGALLNVFVWIGYLSSAVNPLVYTLFNKTYRSAFSRYIQCQYKENRKPLQLILVNTIPTLAYKSSQLQVGQKKNSQEDAEPTANDCSMVTLGNQHSEEMCTDNIETVNEKVSCV	94	58	91			
5-hydroxytryptamine receptor 2C (Mus musculus), P34968 (protein) MVNLGTAVRSLLVHLIGLLVWQFDISISPVAAIVTDTFNSSDGGRLFQFPDGVQNWPALSIVVIIIMTIGGNILVIMAVSMEKKLHNATNYFLMSLAIADMLVGLLVMPLSLLAILYDYVWPLPRYLCPVWISLDVLFSTASIMHLCAISLDRYVAIRNPIEHSRFNSRTKAIMKIAIVWAISIGVSVPIPVIGLRDESKVFVNNTTCVLNDPNFVLIGSFVAFFIPLTIMVITYFLTIYVLRRQTLMLLRGHTEEELRNISLNFLKCCCKKGDEEENAPNPNPDQKPRRKKKEKRPRGTMQAINNEKKASKVLGIVFFVFLIMWCPFFITNILSVLCGKACNQKLMEKLLNVFVWIGYVCSGINPLVYTLFNKIYRRAFSKYLRCDYKPDKKPPVRQIPRVAATALSGRELNVNIYRHTNERVVRKANDTEPGIEMQVENLELPVNPSNVVSERISSV				82	80	82

From ChEMBL document CHEMBL1127290, “1-(2,5-Dimethoxy-4-(trifluoromethyl)phenyl)-2-aminopropane: a potent serotonin 5-HT2A/2C agonist” (J Med Chem, 1994)
